How the values were obtained:
[1] = test system: Leishmania amazonensis promastigotes; test: In vitro activity against promastigotes; type: cell-based; settings: 72 h; for IC50: Leishmania amazonensis; for MPC (minimal parasiticide concentration): promastigotes, 26 °C, mean ± SD
Summary of the method: (§1)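 Strains: L. amazonensis MHOM/77/LTB0016, L. infantum MHOM/FR/78/LEM75, L. braziliensis MHOM/BR/75/M2 903. Log-phase promastigotes at 5 x 10^5/mL in Schneider's with 10% heat-inactivated FBS; compound added from two-fold DMSO stocks (4 mg/mL–3.9 µg/mL), DMSO at most 0.5%. Incubated 72 h at 26 °C. MPC = geometric mean (4 replicates) of concentrations fully stopping motility, by microscope. Then p-nitrophenyl phosphate, 3 h 37 °C, A405, minus parasite-free drug wells. IC50 by Emax sigmoid fit; at least three repeats.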

[2] = test system: Leishmania braziliensis promastigotes; test: In vitro activity against promastigotes; type: cell-based; settings: 72 h; for IC50: Leishmania braziliensis; for MPC (minimal parasiticide concentration): promastigotes, 26 °C, mean ± SD
Summary of the method: as §1

[3] = test system: Leishmania infantum promastigotes; test: In vitro activity against promastigotes; type: cell-based; settings: 72 h; for IC50: Leishmania infantum; for MPC (minimal parasiticide concentration): promastigotes, 26 °C, mean ± SD
Summary of the method: as §1

[4] = test system: promastigotes of Leishmania amazonensis, Leishmania infantum and Leishmania braziliensis; type: cell-based; settings: read-out: Average IC50
Summary of the method: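 IC50 was measured separately for L. amazonensis, L. infantum and L. braziliensis promastigotes. Each assay: 72 h at 26 °C, phosphatase read-out (p-nitrophenyl phosphate, A405), Emax sigmoid fit. The average IC50 is the arithmetic mean of the three species' IC50 values.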

Leishmania amazonensis = test: Mouse model of experimental cutaneous leishmaniasis, lesion size; type: in vivo, BALB/c mice; settings: furvina 2 mg/Kg, UC245 100 mg/Kg; for average lesion size with respect to the control group: experiment 2: early lesions, intraperitoneal every 12 h for 14 days, 28 days of follow up; for effect on chronic lesions (in words): experiment 3: chronic lesions, 18 weeks post-infection, every 12 h for 14 days
Summary of the method: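 Female BALB/c mice (16-18 g, 6-8 weeks) infected intradermally in the footpad with 5 x 10^6 stationary-phase promastigotes. Intraperitoneal dosing every 12 h for 14 days, test compounds in Miglyol 810. Controls were untreated infected mice and amphotericin B (1 mg/Kg in early lesions; 5 mg/Kg every 48 h in chronic). Lesions measured weekly by Vernier calliper; chronic size taken as dorsoplantar × lateral diameter.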

[5] = test system: intracellular amastigotes; test: Activity against intracellular amastigotes in mouse peritoneal macrophages; type: cell-based; settings: drug concentrations not toxic to mouse peritoneal macrophages used as host cells; data not shown
[6] = Cytotoxicity against mammalian cells; type: cell-based; settings: human, HeLa-KB cells (subline of HeLa, ATCC CCL-17)
Summary of the method: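 HeLa-KB cells seeded at 4 x 10^4/mL in RPMI-1640 with 10% heat-inactivated FCS and held 24 h (5% CO2). Medium was replaced by test compound in fresh medium, 30 µg/mL to 100 ng/mL, in triplicate, with a podophyllotoxin positive control. After 72 h, alamarBlue for 4 h, then fluorescence at 530/585 nm. CC50 from a nonlinear Emax sigmoid fit; at least three repeats.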

Row | SMILES | IC50 [1] [nM] | MPC (minimal parasiticide concentration) ([1]; amphotericin B) [nm] | IC50 [2] [nM] | MPC (minimal parasiticide concentration) ([2]; amphotericin B) [nm] | IC50 [3] [nM] | MPC (minimal parasiticide concentration) ([3]; amphotericin B) [nm] | IC50 [4] [nM] | average lesion size with respect to the control group (Leishmania amazonensis) [%] | effect on chronic lesions (in words) (Leishmania amazonensis) | MPC (minimal parasiticide concentration) ([1]; complete arrest of motion) [µM] | MPC (minimal parasiticide concentration) ([2]; complete arrest of motion) [µM] | efficacy in reducing the percentage of infected cells [5] | CC50 at 72 h [6] [nM] | MPC (minimal parasiticide concentration) ([3]; complete arrest of motion) [µM]
1 | C[C@@H]1[C@H](O)[C@@H](C)/C=C/C=C/C=C/C=C/C=C/C=C/C=C/[C@H](O[C@@H]2O[C@H](C)[C@@H](O)[C@H](N)[C@@H]2O)C[C@@H]2O[C@](O)(C[C@@H](O)C[C@@H](O)[C@H](O)CC[C@@H](O)C[C@@H](O)CC(=O)O[C@H]1C)C[C@H](O)[C@H]2C(=O)O [Amphotericin B, amphotericin B, reference compound] | 29 ± 5 | 55 ± 7 | 14 ± 3 | 30 ± 6 | 14 ± 4 | 17 ± 5 | – | – | – | – | – | – | – | –
2 | O=[N+]([O-])C(Br)=Cc1ccc(Br)o1 [Furvina, 2-bromo-5-(2-bromo-2-nitrovinyl)-furan] | 800 ± 300 | – | 900 ± 400 | – | 1200 ± 300 | – | 970 | 59 | progressively decreased lesion sizes | 5.2 ± 0.4 | 1.7 ± 0.4 | under 50% | 13600 ± 2200 | 2.9 ± 0.3
3 | CC(=Cc1ccc(Br)o1)[N+](=O)[O-] [UC245, 2-bromo-5-(2-methyl-2-nitrovinyl)-furan] | 900 ± 200 | – | 1000 ± 300 | – | 900 ± 300 | – | 930 | 55 | did not show any efficacy | 6.1 ± 0.4 | 5.7 ± 0.4 | under 50% | 16700 ± 1800 | 2.7 ± 0.4
4 | COc1cc([C@@H]2c3cc4c(cc3[C@H](O)[C@H]3COC(=O)[C@H]23)OCO4)cc(OC)c1OC [podophyllotoxin, reference compound] | – | – | – | – | – | – | – | – | – | – | – | – | 5.3 ± 1.4 | –
